Sampled rows, rich in hits. Any-hit rate of the full collection: about 2.3%.
OXTR potentiate = potentiators of human oxytocin receptor | P30559 | CHO-OTR cells, Fluo-8 calcium fluorescence, potentiator mode; 0% = oxytocin EC15, 100% = EC100 | activation, % at 3 µM | 320,000 compounds, 0.061% hits | AID 2445;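 active = activation above that plate's cutoff, the mean activation of tested compounds plus 3 SD, cut at about 6.6% in these data, passing the limit was not always enough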;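 note: 100% uses oxytocin at 75 nM as the full agonist control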
Target sequence (P30559 whole entry, looked up): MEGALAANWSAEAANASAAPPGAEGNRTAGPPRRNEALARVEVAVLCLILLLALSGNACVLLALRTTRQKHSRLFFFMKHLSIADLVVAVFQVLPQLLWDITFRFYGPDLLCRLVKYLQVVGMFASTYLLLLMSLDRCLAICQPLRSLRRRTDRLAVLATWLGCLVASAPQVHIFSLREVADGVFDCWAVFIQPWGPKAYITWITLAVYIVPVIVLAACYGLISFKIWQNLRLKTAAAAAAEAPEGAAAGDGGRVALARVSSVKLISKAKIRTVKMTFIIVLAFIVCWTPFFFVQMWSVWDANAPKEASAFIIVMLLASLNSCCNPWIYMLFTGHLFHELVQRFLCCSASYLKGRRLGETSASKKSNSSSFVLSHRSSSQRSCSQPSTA
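Replication – single well per compound, singlicate · Assay system – CHO cell line stably expressing human OTR · Timing – 6 min pre-incubation, 100 s read · Measure – normalized max/min fluorescence ratio, % activation · Doses – 3.0 µM, one dose · Detection – Fluo-8 calcium dye fluorescence · Probe or stimulus – oxytocin near EC15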
TAAR1 agonist = agonists of human TAAR1; 360,000 compounds, 0.99% hits; CHO RD-HGA16 TAAR1, Fluo-8 calcium fluorescence; vehicle wells 0%, saturating PEA agonist 100%; activation, % at 3 µM; Q96RJ0;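 active = activation above the mean activation of all test compounds in the run plus 3 SD, cut at about 38% in these data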
Target sequence (Q96RJ0 whole entry, looked up): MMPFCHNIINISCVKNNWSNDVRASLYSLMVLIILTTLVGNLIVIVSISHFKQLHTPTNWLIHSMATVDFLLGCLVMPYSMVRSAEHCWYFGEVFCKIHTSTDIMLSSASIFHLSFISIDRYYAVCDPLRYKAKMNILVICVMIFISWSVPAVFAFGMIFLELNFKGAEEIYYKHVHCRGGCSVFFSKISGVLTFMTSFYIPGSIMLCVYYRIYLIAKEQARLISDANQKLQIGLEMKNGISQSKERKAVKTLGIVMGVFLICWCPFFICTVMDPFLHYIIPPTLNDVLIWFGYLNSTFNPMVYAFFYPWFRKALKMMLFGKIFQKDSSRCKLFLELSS
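Test system: RD-HGA16 (CHO) cells co-expressing Gα16 and hTAAR1; dosing: one-point dosing at 3 µM (nominal); timing: 17-24 h seeding, 75 min 37 °C dye, 30 min RT; signal: kinetic Fluo-8 calcium fluorescence; read-out basis: % activation relative to PEA EC100 response; controls: DMSO and PEA EC100; replicates: n 1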
V1aR counter = activates human V1a receptor in oxytocin agonist counter-screen. AID 2797. P37288. 320,000 compounds, 0.25% hits. activation, % at 3 µM. CHO-V1R cells, Fluo-8 calcium fluorescence, agonist mode; 0% DMSO, 100% 3 nM vasopressin;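 active = activation above the mean activation of all tested compounds plus 3 SD, per screening run, cut at about 20% in these data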;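 note: signal is peak over basal fluorescence ratio across a 100 second FLIPR read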
TAAR1 antag = antagonists of human TAAR1; Q96RJ0; CHO RD-HGA16 TAAR1, Fluo-8 calcium fluorescence, antagonist; inhibition, % at 3 µM; 360,000 compounds, 1.5% hits;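 active = inhibition above a per-plate cutoff, the mean inhibition of test compounds on that plate plus 3 SD, cut at about 49% in these data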;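 note: 0% = DMSO plus EC80 beta-PEA response and 100% = DMSO alone without agonist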
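Test system: hTAAR1-expressing CHO RD-HGA16 cells, Gα16-coupled; Probe or stimulus: EC80 β-phenethylamine stimulus; Compound dosing: single nominal final test compound concentration of 3 µM; Timing: 140 s kinetic read after compound, 140 s after agonist; Signal: Fluo-8 calcium-sensitive fluorescence; Measure: % inhibition of agonist calcium response; Controls: DMSO and EC80 PEA controls.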
OXTR agonist = human OXTR agonism. activation, % at 3 µM. P30559. 320,000 compounds, 0.32% hits. CHO-OTR cells, Fluo-8 calcium fluorescence; normalized: DMSO 0%, oxytocin 100%. AID 2435;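 active = activation above the mean of all tested compounds plus 3 SD, cutoff set per screening run, cut at about 20% in these data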;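 note: peak over basal fluorescence ratio from a 100 s FLIPR kinetic read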
V1R ag confirm = human V1a receptor agonism, confirmation. activation, % at 3 µM. AID 434964. 180 compounds, 20% hits. CHO-V1R cells, Fluo-8 calcium fluorescence, agonist. shares compounds with V1aR counter;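 active = average activation exceeds primary screen hit cutoff, cut at about 21% in these data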;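 note: peak over basal fluorescence ratio during a 100 s FLIPR read; 0% = DMSO only wells and 100% = 3 nM vasopressin wells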
OXTR ag counter = OXTR agonism, counter-screen for V1R agonists | shares compounds with V1aR counter | CHO-OTR cells, Fluo-8 calcium fluorescence, agonist | activation, % at 3 µM | 180 compounds, 10% hits | AID 434969;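 active = mean activation over three repeats above the cutoff from the earlier oxytocin receptor agonist screen, cut at about 20% in these data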;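 note: peak over minimum fluorescence ratio within a 100 second FLIPR read; 0% = DMSO only wells and 100% = oxytocin high control wells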
nonsel antag count = nonselective antagonist in TAAR1 antagonist counter-screen; shares compounds with TAAR1 antag; counterscreen cell line, calcium fluorescence, antagonist mode; inhibition, % at 3 µM; 2,400 compounds, 77% hits; AID 651780; in the data active = inhibition above about 22%;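 note: CHO-Ga16 host cells stimulated with ATP at an EC80 level; 0% = agonist EC80 plus vehicle and 100% = vehicle without agonist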
TAAR1 ant conf = human TAAR1 antagonism, confirmed | inhibition, % at 3 µM | shares compounds with TAAR1 antag | 2,400 compounds, 40% hits | AID 651785 | TAAR1-expressing cells, fluorescence antagonist read-out; in the data active = inhibition above about 49%;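 note: CHO-Ga16 host cells challenged with agonist PEA near its EC80; 0% = agonist at EC80 plus vehicle and 100% = vehicle with no agonist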
Ga16 ag counter-1 = nonselective Ga16 agonist in TAAR1 antagonist counter-screen | shares compounds with TAAR1 antag | Ga16-expressing cells, calcium fluorescence, agonist counterscreen | activation, % at 3 µM | 2,400 compounds, 18% hits | AID 651953; in the data active = activation above about 12%;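 note: 0% = vehicle wells and 100% = saturating stimulus response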
TAAR1 ag counter = TAAR1 agonism, antagonist counter-screen; hTAAR1 cell line, fluorescence activation, agonist mode; 2,400 compounds, 2% hits; shares compounds with TAAR1 antag; activation, % at 3 µM; in the data active = activation above about 37%;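 note: CHO cells stably expressing TAAR1 with calcium dye readout; 0% = DMSO vehicle and 100% = full agonist response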
TAAR1 ag conf = human TAAR1 agonism, confirmed. CHO RD-HGA16 TAAR1, Fluo-8 calcium fluorescence; scaled: DMSO 0%, maximal phenethylamine 100%. 2,400 compounds, 82% hits. shares compounds with TAAR1 agonist. activation, % at 3 µM;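 active = activation above a cutoff set at the run's mean compound activation plus 3 SD, cut at about 39% in these data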
Ga16 ag counter-2 = nonselective agonism, TAAR1 counter-screen | CHO-Ga16 parental, Fluo-8 calcium fluorescence; normalized to maximal ATP response, DMSO zero | shares compounds with TAAR1 agonist | 2,400 compounds, 50% hits | activation, % at 3 µM;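 active = activation above the run cutoff, the mean activation over all tested wells plus 3 SD, cut at about 12% in these data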;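 note: 0% = DMSO wells and 100% = maximal ATP response on the peak over basal ratio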
TAAR1 desens = counter-screen for human TAAR1 agonists: agonists that desensitize TAAR1; shares compounds with TAAR1 agonist; CHO RD-HGA16 hTAAR1, Fluo-8 calcium, beta-PEA response inhibition; inhibition, % at 3 µM; 2,400 compounds, 46% hits;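 active = inhibition above the run cutoff, the mean inhibition of all test compounds plus 3 SD, cut at about 49% in these data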;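 note: beta-PEA stimulus applied at its EC80; loss of beta-PEA calcium signal after compound pretreatment read as receptor desensitization; 0% = DMSO with beta-PEA at EC80 and 100% = DMSO alone without agonist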
Ga16 nonsel ant = nonselective Ga16 antagonism, counter-screen | shares compounds with TAAR1 agonist | 2,400 compounds, 39% hits | AID 651952 | CHO-Ga16 ATP-induced calcium, Fluo-8 fluorescence | inhibition, % at 3 µM;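 active = inhibition above the plate's mean compound inhibition plus 3 SD, computed per plate, cut at about 22% in these data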;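 note: 0% = EC80 ATP with DMSO and 100% = DMSO wells without ATP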
An asterisk follows results filed as active; x = no result given.

SMILES	OXTR potentiate	TAAR1 agonist	V1aR counter	TAAR1 antag	OXTR agonist	V1R ag confirm	OXTR ag counter	nonsel antag count	TAAR1 ant conf	Ga16 ag counter-1	TAAR1 ag counter	TAAR1 ag conf	Ga16 ag counter-2	TAAR1 desens	Ga16 nonsel ant
Cc1ccc(C(=O)N/C(=C\c2cccc([N+](=O)[O-])c2)C(=O)NCc2ccncc2)cc1	-8	x	1	x	0	x	x	x	x	x	x	x	x	x	x
CC(C)[C@H](NS(=O)(=O)c1ccc2c(c1)OCCO2)C(=O)OCC(=O)Nc1cc(Cl)ccc1Cl	-7	21	5	76*	4	x	x	39*	61*	11	11	x	x	x	x
COc1ccc(CCn2c(C3CCCCC3)nc3c(c(=O)c4ccccc4n3C)c2=O)cc1	-19	111*	28*	96*	10	11	15	x	x	x	x	65*	61*	78*	64*
Cn1c2ccccc2c(=O)c2c(=O)n(C3CCCCC3)c(-c3cccs3)nc21	-7	54*	21*	8	19	51*	33*	x	x	x	x	104*	75*	61*	22*
CCOc1ccc(NC2=NCC(=O)N2CCc2ccccc2)cc1	-23	70*	20*	44	14	4	-1	x	x	x	x	81*	42*	82*	52*
CCCNS(=O)(=O)c1ccc(Oc2ncc(C(F)(F)F)cc2Cl)cc1	-23	53*	23*	39	17	14	16	x	x	x	x	40*	23*	29	17
Cc1ccc(C)c(Nc2c([N+](=O)[O-])ccc3nonc23)c1	-8	72*	22*	-4	11	18	5	x	x	x	x	66*	40*	-8	-12
CCN(CC)S(=O)(=O)c1ccc(N2CCOCC2)c(NC(=O)c2c3c(nc4ccccc24)CCC3)c1	-4	13	3	56*	-2	x	x	18	36	7	7	x	x	x	x
Cc1cc(C(=O)N/N=C/c2ccc(Br)o2)n[nH]1	-1	1	1	-7	0	x	x	x	x	x	x	x	x	x	x
CCN(c1ccccc1)S(=O)(=O)c1ccc(C(=O)NCCc2ccc(S(N)(=O)=O)cc2)cc1	-6	7	1	26	1	x	x	x	x	x	x	x	x	x	x
O=c1c(C=Nc2ccc(Oc3ccccc3)cc2)c[nH]n1-c1cccc(Cl)n1	-5	6	0	9	0	x	x	x	x	x	x	x	x	x	x
COC(=O)c1c(-c2ccc(F)cc2)csc1NC(=O)c1ccco1	-5	0	0	58*	-2	x	x	4	25	2	6	x	x	x	x
Cc1ccc(-c2c(C(=O)N/N=C/c3ccco3)nnn2-c2nonc2N)cc1	-10	88*	28*	-1	9	8	11	x	x	x	x	111*	79*	23	7
Fc1cccc(NCc2cn3ccccc3n2)c1	-6	2	0	6	0	x	x	x	x	x	x	x	x	x	x
c1ccc(-c2ccc(Oc3cc(N4CCOCC4)nc(-c4ccccc4)n3)cc2)cc1	4	1	0	13	1	x	x	x	x	x	x	x	x	x	x
Cc1cnc(NC(=O)CSc2ccc(Cl)cc2)s1	-10	9	1	-11	-1	x	x	x	x	x	x	x	x	x	x
CC(C)(C)NS(=O)(=O)c1ccc(CCC(=O)Nc2cc(Cl)ccc2Oc2ccccc2)cc1	-19	4	3	28	1	x	x	x	x	x	x	x	x	x	x
CCOc1ccccc1Nc1nnc(SCc2nnc(-c3cc(OC)c(OC)c(OC)c3)o2)s1	-6	13	-2	40	-2	x	x	x	x	x	x	x	x	x	x
CC(C)Cn1c(SCC(=O)N2CCc3ccccc3C2)nc2cc(Cl)ccc2c1=O	-12	0	0	3	-2	x	x	x	x	x	x	x	x	x	x
O=C(NCc1ccco1)c1cccc(-c2nnc(-c3ccccc3)o2)c1	4	11	1	62*	-2	x	x	22*	42	7	10	x	x	x	x
COc1ccc(S(=O)(=O)c2cnc3ccc(OC)cc3c2N2CCC3(CC2)OCCO3)cc1	-7	13	-1	72*	0	x	x	25*	50*	8	6	x	x	x	x
OC(c1ccccc1)(c1ccccc1)C1CCN(CCCOc2ccc(-c3ccc(F)cc3F)cc2)CC1	x	35	x	52*	x	x	x	42*	47	18*	35	x	x	x	x
Cc1[nH]c2ccccc2c1/C=C(\C#N)C(=O)NCc1ccccc1	-7	11	3	-5	2	x	x	x	x	x	x	x	x	x	x
COc1cc(/C=C2\CCC/C(=C\c3ccc(O)c(OC)c3)C2=O)ccc1O	-19	14	1	53*	3	x	x	35*	48	7	14	x	x	x	x
O=C(/C=C/c1ccc(F)cc1)NC(=S)NNC(=O)[C@H]1C[C@@H]1c1ccccc1	-7	132*	26*	82*	8	19	16	x	x	x	x	88*	99*	72*	66*
CC1CCN(S(=O)(=O)c2ccc(C(=O)OCc3ccc4c(c3)OCO4)cc2)CC1	-4	14	1	8	1	x	x	x	x	x	x	x	x	x	x
CCN1C(=O)N[C@H]2C[C@H](C(=O)N3CCCC3)[C@H](C)[C@H](c3ccccc3)C[C@H]21	x	1	x	-19	x	x	x	x	x	x	x	x	x	x	x

Screens (PubChem)
